Sampled rows, rich in hits. Any-hit rate of the full collection: about 3.8%.
MrgX1 allo act – allosterically activates human MrgX1 receptor signaling; MrgX1-HEK293, Fluo-4 calcium flux, FDSS; stronger effect = higher value; B-score at 10 µM; 0.63% of 310,000 active; AID 588675;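 active = plate-corrected calcium response at least 3 library SD above typical, normal starting fluorescence, not activating the receptor alone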;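 note: compound read alongside a low EC10 to EC30 dose of BAM8-22 agonist; peak minus trough fluorescence over baseline measured at the second addition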
Target sequence (Q96LB2 whole entry, looked up): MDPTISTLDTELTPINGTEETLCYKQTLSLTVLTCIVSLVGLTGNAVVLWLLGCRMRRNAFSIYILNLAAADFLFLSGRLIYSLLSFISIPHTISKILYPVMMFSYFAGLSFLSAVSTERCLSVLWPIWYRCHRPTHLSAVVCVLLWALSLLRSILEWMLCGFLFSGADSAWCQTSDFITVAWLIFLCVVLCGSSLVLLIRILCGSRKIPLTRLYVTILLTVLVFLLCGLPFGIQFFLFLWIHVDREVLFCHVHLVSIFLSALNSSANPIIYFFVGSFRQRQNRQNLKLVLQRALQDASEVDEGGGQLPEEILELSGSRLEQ
Lipid droplet – hepatic lipid droplet formation modulation. AML12 mouse hepatocytes, oleate lipid droplets, BODIPY imaging. inhibition, % at 6.5 µM. 0.4% of 240,000 active. AID 1656;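 active = lipid droplet intensity inhibited by at least 50%, with more than 500 cells counted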
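System: AML12 hepatocytes (mouse). Probe or stimulus: oleic acid at 100 µM to induce lipid droplet formation. Times: overnight treatment with compound plus oleate. Detection: Image-based BODIPY and DAPI two-channel analysis. Evaluation: percent inhibition of filter-corrected integrated lipid droplet intensity per well.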
MrgX1 agonist – human MrgX1 receptor agonism, primary screen; Q96LB2; MrgX1-HEK293 cells, Fluo-4 calcium fluorescence, agonist mode; stronger effect = higher value; B-score at 10 µM; 0.44% of 310,000 active; AID 588627;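 active = calcium response B-score plate-corrected fluorescence ratio at least 3 library SD, with starting fluorescence B-score inside 5 SD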
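Material – MrgX1-expressing HEK293 cells · Input – 15,000 cells seeded per well · Dosing – compound as first of three additions · Times – overnight seeding, then 1 h dark dye loading · Measured by – kinetic Fluo-4 NW fluorescence of intracellular calcium · Read-out – B-scored fluorescence response ratio · Benchmarks – positive and negative control wells on each plate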
RGS4 inh – inhibitors of human RGS4; B-score at 10 µM; AID 463165; P49798; 0.45% of 310,000 active; HEK293 M3R/RGS4 inducible, Fluo-4 calcium flux; stronger effect = higher value; triggered by carbachol at its EC20;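 active = B-score, a plate-corrected calcium signal, over three deviations above library mean, with baseline fluorescence within five deviations of library mean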;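 note: RGS4 expression induced by doxycycline in cells with stable M3 receptor; B-score is computed from the integrated fluorescence ratio over baseline after carbachol; higher B-score means a larger calcium signal and so more RGS4 inhibition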
Target sequence (P49798 whole entry, looked up): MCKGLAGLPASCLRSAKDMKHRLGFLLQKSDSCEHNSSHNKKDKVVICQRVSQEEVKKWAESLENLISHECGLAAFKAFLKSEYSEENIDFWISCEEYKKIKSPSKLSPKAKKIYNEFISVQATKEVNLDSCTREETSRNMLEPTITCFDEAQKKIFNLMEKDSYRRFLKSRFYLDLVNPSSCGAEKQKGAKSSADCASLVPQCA
MrgX1 antag – human MrgX1 receptor antagonism, primary screen; 1.3% of 310,000 active; AID 588676; MRGX1-HEK293 calcium flux, Fluo-4, BAM8-22 antagonism; stronger effect = lower value; B-score at 10 µM;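 active = calcium-response B-score plate-corrected more than 3 library SD below zero, starting fluorescence within 5 deviations, no agonist response on first addition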;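 note: peak minus trough fluorescence over baseline after final BAM8-22 challenge near maximal dose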
RGS4 act – RGS4 potentiation or activation; HEK293 M3R/inducible RGS4, carbachol calcium flux Fluo4; stronger effect = lower value; B-score at 10 µM; 0.92% of 310,000 active; AID 463111;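 active = B-score of the integrated calcium signal more than 4 SD below the library mean, with starting fluorescence not abnormally high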;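 note: negative B-score means reduced calcium response which marks RGS4 activation or potentiation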
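Material: Inducible-RGS4 HEK293 cells carrying M3 receptor; also added: carbachol at ECmax as muscarinic agonist stimulus; incubation: compound preincubation 20 min at room temperature before agonist; signal: Fluo4-AM (2 µM) calcium-flux fluorescence, kinetic read; measure: integrated calcium ratio converted to B score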
Lipid drop inh – confirmation of inhibitors of hepatic lipid droplet formation. shares compounds with Lipid droplet. AML12 mouse hepatocytes, BODIPY lipid droplet imaging; droplets induced with 100 µM oleic acid. inhibition, % at 5.2 µM. 65% of 870 active;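 active = inhibition of lipid droplet metric at least 50%, with more than 300 cells in each of four replicates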
AML12 tox img – toxic to AML12 mouse hepatocytes in counter-screen; 3% of 870 active; AID 463200; shares compounds with Lipid droplet; z-score at 5 µM; DAPI nuclear morphology cytotoxicity imaging; stronger effect = higher value; cells fed 100 µM oleate overnight; in the data active = z-score above about 6.3;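 note: compound exposure lasted overnight at 37 °C before fixation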
AML12 tox ATP – AML12 hepatocyte cytotoxicity, confirmed; AID 463219; AML12 mouse hepatocyte viability, ATP luminescence; cells loaded with 100 µM oleic acid; 530 tested, under 10 active; cytotoxicity, % at 50 µM; shares compounds with Lipid droplet;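 active = cytotoxicity above 50% in each of four replicates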;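 note: compound exposure lasted overnight at 37 °C before the ATP read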
A number is an active result; - = inactive; . = not tested or not shown.

SMILES	MrgX1 allo act	Lipid droplet	MrgX1 agonist	RGS4 inh	MrgX1 antag	RGS4 act	Lipid drop inh	AML12 tox img	AML12 tox ATP
COc1ccc(Br)cc1CNC(=O)CCCc1cn(C)c2ccccc12	-	70	-	-	-	-	94	-	.
O=C(NCc1cccnc1)C(=O)Nc1cc2c3c(c1)CC(=O)N3CCC2	-	.	-	-	-	-	.	.	.
NS(=O)(=O)c1ccc(CCNC(=S)NC2CCCCC2)cc1	-	-	-	-	-	-	.	.	.
O=C(Nc1ccc(-c2csc(Nc3ccc(Cl)cc3)n2)cc1)c1cccc(C(F)(F)F)c1	-	72	-	-	-	-	100	-	-
COc1ccc(OC)c(CNC(=O)CCCc2cn(C)c3ccccc23)c1	-	82	-	-	-	-	96	-	.
COc1ccc(C(=O)Nc2sc3c(c2C(=O)NCc2ccco2)CCCC3)cc1OC	-	69	-	-	-	-	105	-	-
COc1cc(C2N3CC4(C)CN2CC(C)(C3)C4)ccc1O (configuration not stated)	-	91.5	-	-	-	-	-	-	.
CCOC(=O)c1cc(-c2ccc(F)cc2)n(CC(=O)NC(C)CC)c1C (configuration not stated)	-	70	-	-	-	-	66	-	-
O=C(NCc1ccccc1F)C(=O)NCC1CCCN1S(=O)(=O)c1cccs1 (configuration not stated)	-	.	-	-	-	-	.	.	.
CCC(c1nnc(SCC(=O)Nc2ccc(NC(C)=O)cc2)n1Cc1ccccc1)N(C)C (configuration not stated)	-	-	-	-	-	-	.	.	.
CN1CCN(CC(=O)Nc2ccc(OC(F)(F)F)cc2)CC1	-	-	-	-	-	-	.	.	.
CCOc1ccccc1-c1cc(C(=O)N/N=C/c2ccc(O)c(OC)c2)c2ccccc2n1	-	50	-	-	-	-	72	-	-
C/C=C\C=C/C(=O)Nc1cccc(C2=NOC3(C2)C[C@@H](C(N)=O)N(C(=O)/C=C/C=C\C)C3)c1 (some centres not stated)	-	-	-	-	-	-	.	.	.
Cc1cc(C)n(-c2nc3c(c(=O)[nH]c(=O)n3C)n2CC(O)COc2ccc(Cl)cc2Cl)n1 (configuration not stated)	-	52	-	-	-	-	-	-	.
COc1ccccc1C(=O)NCCCNC(=O)c1cccnc1	-	-	-	-	-	-	.	.	.
CC(=O)Nc1ccc(OCCOc2ccc(/C=C3\C(=N)N4N=C(C)SC4=NC3=O)cc2)cc1	9.5	-	-	-	-	-	.	.	.
CN1C(=O)[C@H]2[C@@H](C3CC3)N3C(=O)CN(Cc4ccccn4)C(=O)[C@@]3(Cc3ccccc3)[C@H]2C1=O	-	60	-	-	-	-	-	-	.
O=C(CN1C(=O)NC2(CCOc3ccccc32)C1=O)c1ccc(Br)cc1 (configuration not stated)	-	66	-	-	-	-	102	-	-
CCOC(=O)Cc1nc2ccccc2n(CC#N)c1=O	-	-	-	-	-	-	.	.	.
CCOc1ccc(CCNC(=O)c2cc(-c3ccccc3)c(N3CCOCC3)s2)cc1OCC	-	100	-	-	-	-	112	-	-
O=C(Nc1ccccc1C(F)(F)F)c1c(F)cccc1Cl	-	-	-	-	-	-	.	.	.
NC(=O)CC(NC(=O)Cc1cccc2ccccc12)c1ccc(N2CCN(c3ccc(F)cc3)CC2)c([N+](=O)[O-])c1 (configuration not stated)	-	53	-	-	-	-	-	-	.
O=C(c1cc(COc2ccc(F)c(F)c2)on1)N1CCN(C/C=C/c2ccccc2)CC1	.	-	.	-	.	-	.	.	.
O=C(O/N=C1/CCSc2ccccc21)c1ccccc1	8.9	.	-	-	-	-	.	.	.

Screens (PubChem BioAssay)
